ChEMBL document CHEMBL4765231 (J Med Chem, 2016)
In brackets after ≈: the same amount, converted by molar mass. Activity calls are given as the source filed them. The rule behind the calls is not given here.

Tests used:
Homo sapiens = species on record: Homo sapiens; assay: Inhibition of L-type calcium channel (unknown origin)
[1] = Clearance in iv dosed cynomolgus monkey; assay type: ADME, organism-based, Macaca fascicularis; conditions: in vivo
[2] = Half-life in iv dosed cynomolgus monkey; assay type: ADME, organism-based, Macaca fascicularis; conditions: in vivo
[3] = molecular target: T1, Sodium channel protein type 4 subunit alpha (Homo sapiens, UniProt P35499); assay: Inhibition of NaV1.4 (unknown origin) at 10 Hz frequency by whole cell manual patch clamp technique
Procedure, shortened: (§1)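 Whole-cell manual patch clamp on non-cardiac NaV1.x channels, run at room temperature. Series resistance was compensated 90% so the command potential was reached within microseconds.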

[4] = Oral bioavailability in Sprague-Dawley rat; assay type: ADME, organism-based; conditions: in vivo
[5] = Metabolic stability in human microsomes assessed as half life; assay type: ADME, Microsome
[6] = Toxicity in New Zealand rabbit model of LAD coronary artery occlusion-induced ischemia-reperfusion injury assessed as effect on blood pressure at 0.25 to 0.5 uM; set-up: species or system Oryctolagus cuniculus; conditions: in vivo, dose 0.25-0.5 µM
[7] = Volume of distribution at steady state in iv dosed Beagle dog; assay type: ADME, organism-based, Canis lupus familiaris; conditions: in vivo, read-out: Vdss
Oryctolagus cuniculus [8] = assay: Cardioprotective activity in rabbit model of left circumflex artery ligation-induced ischemia assessed as inhibition of VT-VF at 0.125 to 1.5 mg/kg by electrocardiographic analysis; assay type: functional, organism-based; conditions: dose 0.125-1.5 mg/kg
[9] = Intrinsic clearance in human hepatocytes; assay type: ADME, cell-based, Hepatocyte; conditions: read-out: CLH
Procedure, shortened: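 Clearance measured in pooled human hepatocytes with tritium-labelled compound.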

Oryctolagus cuniculus [10] = assay: (§2) Cardioprotective activity in New Zealand rabbit model of LAD coronary artery occlusion-induced ischemia-reperfusion injury assessed as inhibition of ST segment elevation intravenously administered with compound for 30 mins followed by induction of ischemia for 15 mins and subsequent reperfusion for 15 mins by electrocardiographic analysis; assay type: functional
[11] = molecular target: T2, Sodium channel protein type 1 subunit alpha (Homo sapiens, UniProt P35498); assay: Inhibition of peak NaV1.1 (unknown origin) at 10 uM at 10 Hz frequency by manual patch clamp technique
Procedure, shortened: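 Whole-cell manual patch clamp at room temperature, with series resistance compensated 90%.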

[12] = Inhibition of peak sodium current (unknown origin) by manual patch clamp method; set-up: species or system Homo sapiens
[13] = Toxicity in dog assessed as adverse event at > 10 uM; set-up: species or system Canis lupus familiaris; conditions: in vivo
Procedure, shortened: (§3)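 Single ascending dose studies, with CNS-related adverse events monitored.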

[14] = Clearance in iv dosed Beagle dog; assay type: ADME, organism-based, Canis lupus familiaris; conditions: in vivo
[15] = Permeability of compound across basolateral to apical side in human Caco-2 cells; assay type: ADME, cell-based; conditions: read-out: permeability
[16] = Oral bioavailability in cynomolgus monkey; assay type: ADME, organism-based, Macaca fascicularis; conditions: in vivo
Oryctolagus cuniculus [17] = species on record: Oryctolagus cuniculus; assay: as §2, with “at 500 nM” for “intravenously administered with compound”; assay type: functional; conditions: 1 h, time 60 min
[18] = Oral bioavailability in Beagle dog; assay type: ADME, organism-based, Canis lupus familiaris; conditions: in vivo
[19] = Metabolic stability in rat microsomes assessed as half life; assay type: ADME, Microsome
NaV1.1 = NaV1.1 (Homo sapiens, UniProt P35498); assay: Inhibition of NaV1.1 (unknown origin) expressed in cells assessed as inhibition of peak INa current at 10 uM at 25 Hz frequency by whole-cell patch clamp method relative to control; assay type: cell-based; conditions: cells expressing NaV1.1; procedure, shortened: as §1
[20] = Toxicity in New Zealand rabbit model of LAD coronary artery occlusion-induced ischemia-reperfusion injury assessed as effect on heart rate at 0.25 to 0.5 uM; set-up: species or system Oryctolagus cuniculus; conditions: in vivo, dose 0.25-0.5 µM
Oryctolagus cuniculus [21] = species on record: Oryctolagus cuniculus; assay: as §2, with “in” for “in New Zealand”, “by measuring maximum efficacy incubated” for “intravenously administered”, “analysis relative to ranolazine” for “analysis”; assay type: functional; conditions: 0.5 h
[22] = Half-life in iv dosed Beagle dog; assay type: ADME, organism-based, Canis lupus familiaris; conditions: in vivo
NaV1.5 = NaV1.5 (Homo sapiens, UniProt Q14524); assay: Inhibition of human NaV1.5 expressed in HEK293 cells assessed as inhibition of peak sodium current measured at frequency 3 Hz at -20 mV resting membrane potential at 3 uM by electrophysiology assay relative to control; assay type: cell-based; conditions: HEK293 cells expressing human NaV1.5
Oryctolagus cuniculus [23] = species on record: Oryctolagus cuniculus; assay: as §2, with “at 0.25 uM” for “intravenously administered with compound”; assay type: functional; set-up: scale not given: the % may be the effect or the level left; conditions: time 60 min, 1 h
[24] = molecular target: Sodium channel protein type 10 subunit alpha (Homo sapiens, UniProt Q9Y5Y9); assay: Inhibition of NaV1.8 (unknown origin) at 10 Hz frequency by whole cell manual patch clamp technique; procedure, shortened: as §1
[25] = molecular target: T3, Sodium channel protein type 8 subunit alpha (Homo sapiens, UniProt Q9UQD0); assay: Inhibition of NaV1.6 (unknown origin) at 10 Hz frequency by whole cell manual patch clamp technique; procedure, shortened: as §1
T3 sequence (Q9UQD0 whole entry): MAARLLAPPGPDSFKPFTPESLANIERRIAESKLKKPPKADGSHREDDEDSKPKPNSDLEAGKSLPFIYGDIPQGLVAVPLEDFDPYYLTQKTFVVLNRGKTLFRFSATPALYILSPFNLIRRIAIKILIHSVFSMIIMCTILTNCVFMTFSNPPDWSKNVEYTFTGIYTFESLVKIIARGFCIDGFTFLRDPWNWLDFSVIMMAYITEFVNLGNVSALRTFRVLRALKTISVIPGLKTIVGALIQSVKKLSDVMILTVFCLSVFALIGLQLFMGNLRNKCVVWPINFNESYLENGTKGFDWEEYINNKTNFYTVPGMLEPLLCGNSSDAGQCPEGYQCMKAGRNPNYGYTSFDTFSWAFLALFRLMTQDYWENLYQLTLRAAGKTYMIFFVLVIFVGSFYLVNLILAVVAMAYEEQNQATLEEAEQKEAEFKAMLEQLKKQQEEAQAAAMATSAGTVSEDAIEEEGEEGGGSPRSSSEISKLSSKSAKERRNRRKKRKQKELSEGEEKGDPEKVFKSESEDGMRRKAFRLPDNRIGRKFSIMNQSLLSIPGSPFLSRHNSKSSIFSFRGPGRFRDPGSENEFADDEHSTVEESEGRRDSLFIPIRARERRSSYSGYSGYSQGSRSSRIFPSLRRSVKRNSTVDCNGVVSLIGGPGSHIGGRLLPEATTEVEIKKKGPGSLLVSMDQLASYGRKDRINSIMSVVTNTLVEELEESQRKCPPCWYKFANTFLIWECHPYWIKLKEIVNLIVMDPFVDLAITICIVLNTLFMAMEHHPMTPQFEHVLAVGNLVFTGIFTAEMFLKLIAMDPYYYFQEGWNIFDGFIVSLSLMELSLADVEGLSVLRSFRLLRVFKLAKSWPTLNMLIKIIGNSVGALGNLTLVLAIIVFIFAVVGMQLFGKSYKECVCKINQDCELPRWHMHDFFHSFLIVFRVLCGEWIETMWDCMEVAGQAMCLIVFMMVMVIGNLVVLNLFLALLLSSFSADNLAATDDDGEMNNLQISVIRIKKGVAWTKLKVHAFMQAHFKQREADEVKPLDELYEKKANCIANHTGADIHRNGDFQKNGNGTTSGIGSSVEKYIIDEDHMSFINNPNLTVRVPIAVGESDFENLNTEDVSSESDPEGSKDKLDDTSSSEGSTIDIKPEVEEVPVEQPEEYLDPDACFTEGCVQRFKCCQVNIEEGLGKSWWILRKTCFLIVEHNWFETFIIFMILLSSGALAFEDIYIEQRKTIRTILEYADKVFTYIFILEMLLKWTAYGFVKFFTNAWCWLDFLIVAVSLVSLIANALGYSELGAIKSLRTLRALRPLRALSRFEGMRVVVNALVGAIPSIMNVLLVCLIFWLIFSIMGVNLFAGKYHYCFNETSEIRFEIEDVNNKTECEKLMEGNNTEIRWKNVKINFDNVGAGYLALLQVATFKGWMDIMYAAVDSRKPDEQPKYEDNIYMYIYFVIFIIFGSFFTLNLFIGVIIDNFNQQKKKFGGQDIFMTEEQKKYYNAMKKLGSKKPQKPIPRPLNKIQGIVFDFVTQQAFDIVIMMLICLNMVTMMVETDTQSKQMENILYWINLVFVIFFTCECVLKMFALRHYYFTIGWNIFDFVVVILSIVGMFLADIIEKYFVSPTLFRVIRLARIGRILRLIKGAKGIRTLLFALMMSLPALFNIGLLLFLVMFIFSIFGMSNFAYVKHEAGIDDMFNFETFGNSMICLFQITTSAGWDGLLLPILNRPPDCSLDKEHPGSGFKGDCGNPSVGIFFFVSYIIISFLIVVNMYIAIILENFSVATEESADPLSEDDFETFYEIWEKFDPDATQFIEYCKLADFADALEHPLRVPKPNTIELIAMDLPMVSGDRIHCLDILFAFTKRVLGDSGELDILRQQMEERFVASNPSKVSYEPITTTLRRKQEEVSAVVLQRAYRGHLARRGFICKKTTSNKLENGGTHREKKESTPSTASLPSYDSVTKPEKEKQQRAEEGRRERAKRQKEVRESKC

[26] = molecular target: T2, Sodium channel protein type 1 subunit alpha; assay: Inhibition of NaV1.1 (unknown origin) at 10 Hz frequency by whole cell manual patch clamp technique; procedure, shortened: as §1
[27] = Inhibition of ATX-II induced late sodium current (unknown origin) by manual patch clamp method; set-up: species or system Homo sapiens
[28] = molecular target: T4, Sodium channel protein type 3 subunit alpha (Homo sapiens, UniProt Q9NY46); assay: Inhibition of NaV1.3 (unknown origin) at 25 Hz frequency by whole cell manual patch clamp technique; procedure, shortened: as §1
T4 sequence (Q9NY46 whole entry): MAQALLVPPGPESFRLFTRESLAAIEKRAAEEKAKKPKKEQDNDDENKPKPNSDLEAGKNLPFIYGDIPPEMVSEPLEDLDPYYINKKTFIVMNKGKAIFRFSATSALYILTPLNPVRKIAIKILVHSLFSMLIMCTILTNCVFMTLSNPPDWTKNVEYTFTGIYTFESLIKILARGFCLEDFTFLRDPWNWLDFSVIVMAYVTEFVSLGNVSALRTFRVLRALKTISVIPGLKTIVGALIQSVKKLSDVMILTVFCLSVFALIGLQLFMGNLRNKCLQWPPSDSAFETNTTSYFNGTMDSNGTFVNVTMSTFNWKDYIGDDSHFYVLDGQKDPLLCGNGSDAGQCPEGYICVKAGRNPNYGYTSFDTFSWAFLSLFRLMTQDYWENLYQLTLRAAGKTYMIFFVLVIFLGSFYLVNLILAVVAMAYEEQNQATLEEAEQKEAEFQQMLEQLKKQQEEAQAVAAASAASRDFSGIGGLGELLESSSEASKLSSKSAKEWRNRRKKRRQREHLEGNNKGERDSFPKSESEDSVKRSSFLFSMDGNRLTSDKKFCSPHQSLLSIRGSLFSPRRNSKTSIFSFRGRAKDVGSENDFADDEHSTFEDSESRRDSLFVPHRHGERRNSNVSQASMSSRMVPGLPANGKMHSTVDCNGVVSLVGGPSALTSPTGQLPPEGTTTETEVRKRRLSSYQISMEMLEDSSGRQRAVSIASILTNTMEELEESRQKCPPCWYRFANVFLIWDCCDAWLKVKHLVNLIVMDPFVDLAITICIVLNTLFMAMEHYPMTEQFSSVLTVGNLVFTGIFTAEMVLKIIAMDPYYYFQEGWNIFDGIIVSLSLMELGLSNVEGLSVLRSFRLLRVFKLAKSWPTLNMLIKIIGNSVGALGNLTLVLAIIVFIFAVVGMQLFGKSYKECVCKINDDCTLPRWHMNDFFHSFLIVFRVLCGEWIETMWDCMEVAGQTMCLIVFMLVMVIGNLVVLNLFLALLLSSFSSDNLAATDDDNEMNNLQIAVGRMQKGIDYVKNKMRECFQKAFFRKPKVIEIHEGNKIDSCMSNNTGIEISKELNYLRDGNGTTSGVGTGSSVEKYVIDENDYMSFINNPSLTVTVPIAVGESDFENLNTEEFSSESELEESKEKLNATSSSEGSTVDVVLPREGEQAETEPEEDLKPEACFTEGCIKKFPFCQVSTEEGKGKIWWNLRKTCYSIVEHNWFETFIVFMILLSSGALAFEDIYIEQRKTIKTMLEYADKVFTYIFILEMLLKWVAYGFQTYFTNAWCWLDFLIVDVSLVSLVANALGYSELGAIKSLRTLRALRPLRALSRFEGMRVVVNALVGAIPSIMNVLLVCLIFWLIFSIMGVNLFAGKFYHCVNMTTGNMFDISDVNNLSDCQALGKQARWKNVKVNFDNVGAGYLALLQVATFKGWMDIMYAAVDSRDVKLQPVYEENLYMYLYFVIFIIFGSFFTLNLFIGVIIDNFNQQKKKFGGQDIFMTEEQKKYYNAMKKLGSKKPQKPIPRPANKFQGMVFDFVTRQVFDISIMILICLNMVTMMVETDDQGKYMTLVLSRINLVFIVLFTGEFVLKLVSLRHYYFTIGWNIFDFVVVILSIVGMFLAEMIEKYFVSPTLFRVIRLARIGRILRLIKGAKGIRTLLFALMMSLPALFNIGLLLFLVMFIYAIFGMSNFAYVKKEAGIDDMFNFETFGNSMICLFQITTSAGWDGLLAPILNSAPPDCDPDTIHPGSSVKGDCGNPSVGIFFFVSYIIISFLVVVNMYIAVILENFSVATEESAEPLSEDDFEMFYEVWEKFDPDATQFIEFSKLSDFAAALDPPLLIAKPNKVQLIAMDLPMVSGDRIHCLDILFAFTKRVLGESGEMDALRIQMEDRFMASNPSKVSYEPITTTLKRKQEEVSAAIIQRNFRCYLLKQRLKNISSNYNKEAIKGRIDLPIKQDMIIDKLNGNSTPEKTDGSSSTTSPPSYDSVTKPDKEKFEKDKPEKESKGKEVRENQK

Oryctolagus cuniculus [29] = species on record: Oryctolagus cuniculus; assay: Cardioprotective activity in New Zealand White rabbit heart assessed as reversal of ATX-II induced late sodium current prolongation in change in duration of monophasic action potential at 90 percent repolarization at 1 uM by electrocardiographic analysis relative to control; assay type: functional
Oryctolagus cuniculus [30] = species on record: Oryctolagus cuniculus; assay: Cardioprotective activity in New Zealand White rabbit heart assessed as reversal of ATX-II induced late sodium current prolongation in change in duration of monophasic action potential at 90 percent repolarization by electrocardiographic analysis relative to control; assay type: functional, tissue-based
[31] = Intrinsic clearance in Sprague-dawley rat hepatocytes; assay type: ADME, cell-based, Hepatocyte; conditions: read-out: CLH (converted)
[32] = Solubility of compound in water; assay type: physicochemical
[33] = Intrinsic clearance in Beagle dog hepatocytes; assay type: ADME, cell-based, Canis lupus familiaris, Hepatocyte; conditions: read-out: CLH (converted)
Oryctolagus cuniculus [34] = species on record: Oryctolagus cuniculus; assay: Cardioprotective activity in rabbit model of left circumflex artery ligation-induced ischemia assessed as inhibition of VT-VF by electrocardiographic analysis; assay type: functional, organism-based
[35] = Volume of distribution at steady state in iv dosed cynomolgus monkey; assay type: ADME, organism-based, Macaca fascicularis; conditions: in vivo, read-out: Vdss
[36] = molecular target: T4, Sodium channel protein type 3 subunit alpha; assay: Inhibition of NaV1.3 (unknown origin) at 10 Hz frequency by whole cell manual patch clamp technique; procedure, shortened: as §1
[37] = Metabolic stability in dog microsomes assessed as half life; assay type: ADME, Canis lupus familiaris, Microsome
[38] = Intrinsic clearance in cynomolgus monkey hepatocytes; assay type: ADME, cell-based, Macaca fascicularis, Hepatocyte; conditions: read-out: CLH (converted)
[39] = Toxicity in rat assessed as adverse event at > 10 uM; conditions: in vivo; procedure, shortened: as §3
[40] = Clearance in iv dosed Sprague-Dawley rat; assay type: ADME, organism-based; conditions: in vivo
[41] = molecular target: T1, Sodium channel protein type 4 subunit alpha; assay: Inhibition of NaV1.4 (unknown origin) at 25 Hz frequency by whole cell manual patch clamp technique; procedure, shortened: as §1
[42] = Toxicity in New Zealand rabbit model of LAD coronary artery occlusion-induced ischemia-reperfusion injury assessed as effect on ECG interval at 0.25 to 0.5 uM; set-up: species or system Oryctolagus cuniculus; conditions: in vivo, dose 0.25-0.5 µM
[43] = molecular target: T3, Sodium channel protein type 8 subunit alpha; assay: Inhibition of NaV1.6 (unknown origin) at 25 Hz frequency by whole cell manual patch clamp technique; procedure, shortened: as §1
[44] = Inhibition of late sodium current channel (unknown origin) at 25 Hz frequency by whole cell patch clamp technique; conditions: Homo sapiens
[45] = Permeability of compound across apical to basolateral side in human Caco-2 cells; assay type: ADME, cell-based; conditions: read-out: permeability
Oryctolagus cuniculus [46] = species on record: Oryctolagus cuniculus; assay: Cardioprotective activity in rabbit assessed as decrease in chemically-induced Torsades des Pointes at 2.5 uM by electrocardiographic analysis; assay type: functional; set-up: scale not given: the % may be the effect or the level left
[47] = Half-life in iv dosed Sprague-Dawley rat; assay type: ADME, organism-based; conditions: in vivo
Oryctolagus cuniculus [48] = species on record: Oryctolagus cuniculus; assay: Cardioprotective activity in New Zealand rabbit heart assessed as reversal of ATX-II induced late sodium current increase in QT interval by electrocardiographic analysis; assay type: functional
Oryctolagus cuniculus [49] = species on record: Oryctolagus cuniculus; assay: Cardioprotective activity in rabbit model of left circumflex artery ligation-induced ischemia assessed as inhibition of VT-VF at 2.5 uM; assay type: functional, organism-based
[50] = Volume of distribution at steady state in iv dosed Sprague-Dawley rat; assay type: ADME, organism-based; conditions: in vivo, read-out: Vdss
Oryctolagus cuniculus [51] = species on record: Oryctolagus cuniculus; assay: as §2, with “at 0.5 uM” for “intravenously administered with compound”; assay type: functional; set-up: scale not given: the % may be the effect or the level left; conditions: time 60 min, 1 h

Which results are given for `O=C1c2cc(-c3ccc(OC(F)(F)F)cc3)ccc2OCCN1Cc1ncccn1` [ELECLAZINE]?
inhibition (Homo sapiens): inactive; clearance [1]: 1.83 mL/min/kg; half-life [2]: 300 min; IC50 [3]: 13 µM; bioavailability [4]: 91%; half-life [5]: 395 min; Activity [6]: Non-Toxic; Vd [7]: 1.6 L/kg; Activity (Oryctolagus cuniculus [8]): Active; CLint scaled [9]: < 0.25 mL/min/kg; EC50 (Oryctolagus cuniculus [10]): 190 nM; Activity (Oryctolagus cuniculus [10]; time 60.0 min): Dose-dependent effect; inhibition (INH) [11]: Not Active; IC50 [12]: 51 µM; Activity [13]: Toxic; clearance [14]: 0.7 mL/min/kg; Papp B→A [15]: 29 ×10⁻⁶ cm/s; bioavailability [16]: 39%; inhibition in vivo at 0.5 µM (Oryctolagus cuniculus [17]): 93%; bioavailability [18]: 100%; half-life [19]: 200 min; inhibition at 10 µM (NaV1.1): 53%; Activity [20]: Non-Toxic; Emax (Oryctolagus cuniculus [21]): 93%; half-life [22]: 1670 min; inhibition at 3 µM (NaV1.5): 24%; Activity (Oryctolagus cuniculus [23]): 55%; IC50 [24]: 18.8 µM; IC50 [25]: 28 µM; IC50 [26]: 96 µM; IC50 [27]: 620 nM; IC50 [28]: 3.5 µM; Activity (Oryctolagus cuniculus [29]): 62%; IC50 (Oryctolagus cuniculus [30]): 700 nM; CLint scaled [31]: 2.67 mL/min/kg; solubility [32]: 24 µM (≈ 9.97 µg/mL); CLint scaled [33]: 1 mL/min/kg; EC50 (Oryctolagus cuniculus [34]): 1700 nM; Vd [35]: 1.5 L/kg; IC50 [36]: 16 µM; half-life [37]: 354 min; CLint scaled [38]: 6 mL/min/kg; Activity [39]: Toxic; clearance [40]: 2.33 mL/min/kg; IC50 [41]: 3.3 µM; Activity [42]: Non-Toxic; IC50 [43]: 4 µM; IC50 [44]: 880 nM; Papp A→B [45]: 34.6 ×10⁻⁶ cm/s; Activity (Oryctolagus cuniculus [46]): 100%; half-life [47]: 780 min; Activity (Oryctolagus cuniculus [48]): Active; Activity (Oryctolagus cuniculus [49]): Active; Vd [50]: 2.5 L/kg; Activity (Oryctolagus cuniculus [51]): 93%
